Measured values reported in ChEMBL document CHEMBL1138476 (J Med Chem, 2009).
pIC50, pKi: −log10 of the molar value.

Tests used:
[1] = target: T1, Corticotropin-releasing factor-binding protein (Homo sapiens, UniProt P24387); experiment: Binding affinity to human recombinant CRF binding protein
T1 sequence (P24387 whole entry): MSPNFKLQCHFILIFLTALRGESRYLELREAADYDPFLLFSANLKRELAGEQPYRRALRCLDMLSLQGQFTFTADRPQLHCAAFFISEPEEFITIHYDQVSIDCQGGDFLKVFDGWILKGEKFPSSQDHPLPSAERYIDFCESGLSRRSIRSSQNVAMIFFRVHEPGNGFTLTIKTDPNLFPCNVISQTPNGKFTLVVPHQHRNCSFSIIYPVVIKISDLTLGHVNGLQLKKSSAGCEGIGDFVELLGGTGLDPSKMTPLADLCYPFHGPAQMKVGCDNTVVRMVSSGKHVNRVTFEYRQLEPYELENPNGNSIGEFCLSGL

[2] = Plasma concentration in dog at 1 mg/kg after intravenous infusion for 30 mins; type: ADME, organism-based, Canis lupus familiaris; parameters: dose 1 mg/kg, route intravenous
Rattus norvegicus [3] = experiment: Effect on acute renal function in rat assessed as change in urine sodium level per 100 gm body weight at 30 mg/kg, po (RVb= 49.9+/-3.1 mg/dl); type: functional
Rattus norvegicus [4] = experiment: Effect on acute renal function in rat assessed as change in urine phosphate level per 100 gm body weight at 30 mg/kg, po (RVb= 8.7+/-2.3 mg/dl); type: functional
Rattus norvegicus [5] = experiment: Effect on acute renal function in rat assessed as change in urine volume per 100 gm body weight at 30 mg/kg, po (RVb= 1.7+/-0.2 ml/100g); type: functional
[6] = target: T2, Adenosine receptor A1 (Homo sapiens) (UniProt P30542); experiment: Inhibition of ligand binding in adenosine A1 receptor; parameters: scale not given: the % may be the effect or the level left
T2 sequence (whole entry): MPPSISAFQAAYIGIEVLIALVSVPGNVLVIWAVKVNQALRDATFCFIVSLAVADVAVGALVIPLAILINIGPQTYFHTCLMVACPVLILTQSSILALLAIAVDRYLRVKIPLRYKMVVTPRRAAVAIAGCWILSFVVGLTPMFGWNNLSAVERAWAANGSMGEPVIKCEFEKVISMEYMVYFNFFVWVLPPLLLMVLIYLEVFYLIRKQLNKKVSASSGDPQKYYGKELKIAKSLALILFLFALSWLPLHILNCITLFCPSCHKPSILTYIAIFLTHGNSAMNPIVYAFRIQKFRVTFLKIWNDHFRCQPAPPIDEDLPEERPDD
Summary of the method: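 Screened at 10^-7 and 10^-5 M for binding inhibition. Then run twice in a dose–response format on the cloned rat adenosine A1 receptor expressed in CHO cells to obtain Ki.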

Canis familiaris [7] = experiment: Effect on respiratory function in spontaneously breathing mongrel dog assessed as change in respiration rate at 5 mg/kg after intravenous infusion for 15 mins (RVb= -6.4+/-4.0 %); type: functional, Canis lupus familiaris
Canis familiaris [8] = experiment: Effect on respiratory function in spontaneously breathing mongrel dog assessed as change in respiration rate at 5 mg/kg after intravenous infusion for 30 mins (RVb= -4.5+/-8.2 %); type: functional, Canis lupus familiaris
Canis familiaris [9] = experiment: Effect on respiratory function in spontaneously breathing mongrel dog assessed as change in respiration rate at 5 mg/kg after intravenous infusion for 60 mins (RVb= -19.5+/-16.3 %); type: functional, Canis lupus familiaris
Canis familiaris [10] = experiment: Effect on respiratory function in spontaneously breathing mongrel dog assessed as change in airway resistance at 5 mg/kg after intravenous infusion for 6 mins (RVb= 3.9+/-4.7 %); type: functional, Canis lupus familiaris
Canis familiaris [11] = experiment: Effect on respiratory function in spontaneously breathing mongrel dog assessed as change in airway resistance at 5 mg/kg after intravenous infusion for 15 mins (RVb= 27.8+/-17.9 %); type: functional, Canis lupus familiaris
Canis familiaris [12] = experiment: Effect on respiratory function in spontaneously breathing mongrel dog assessed as change in mean arterial pressure at 5 mg/kg after intravenous infusion for 15 mins (RVb= 2.1+/-1.5 %); type: functional, Canis lupus familiaris, Artery
Canis familiaris [13] = experiment: Effect on respiratory function in spontaneously breathing mongrel dog assessed as change in heart rate at 5 mg/kg after intravenous infusion for 15 mins (RVb= -2.3+/-1.7 %); type: functional, Canis lupus familiaris
Adenosine receptor A1 = target: T3, Adenosine receptor A1 (Rattus norvegicus, UniProt P25099); experiment: Binding affinity to rat adenosine A1 receptor expressed in CHO cells; type: cell-based
T3 sequence (P25099 whole entry): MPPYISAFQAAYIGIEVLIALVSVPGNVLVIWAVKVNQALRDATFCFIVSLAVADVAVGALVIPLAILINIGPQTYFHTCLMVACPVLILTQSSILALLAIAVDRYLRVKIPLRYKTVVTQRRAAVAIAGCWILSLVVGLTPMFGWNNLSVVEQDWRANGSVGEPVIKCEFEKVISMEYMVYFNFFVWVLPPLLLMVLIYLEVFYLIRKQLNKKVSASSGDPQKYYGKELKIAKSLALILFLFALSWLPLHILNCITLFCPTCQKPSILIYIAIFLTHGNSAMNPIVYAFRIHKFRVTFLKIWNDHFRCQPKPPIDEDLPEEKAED
Summary of the method: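 Cloned rat adenosine A1 receptor transfected into CHO cells, part of a contracted screen.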

Rattus norvegicus [14] = experiment: Toxicity in rat assessed as total distance traveled at 10 mg/kg, po after 1 hr by spontaneous locomotor test; type: functional
Summary of the method: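 Rat spontaneous locomotor activity test with oral dosing in 0.25% Methocel 1 h before testing, at doses up to 100 mg/kg. Values are mean ± SEM, with N rats per group, compared with the vehicle (zero-dose) group.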

[15] = AUC (0 to infinity) in chimpanzee at 1 mg/kg, po; type: ADME, organism-based, Pan troglodytes; parameters: time infinity, dose 1 mg/kg, route oral; conditions: plasma
Summary of the method: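 Chimpanzee PK. Oral: 1 mg/kg in two alert animals, given as a 1 mg/mL suspension in 50–50 (v/v) 0.5% methylcellulose/Tang orange juice with 1% Tween-80. IV: 0.5 mg/kg in one animal in 10% DMAC, 70% propylene glycol and deionized water, infused over 10 min (0.2 mL/kg). EDTA blood was taken predose and at 2–96 h; iv sampling added 6, 15 and 30 min.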

[16] = Volume of distribution at steady state in chimpanzee at 0.5 mg/kg, iv; type: ADME, organism-based, Pan troglodytes; parameters: dose 0.5 mg/kg, route intravenous; conditions: in vivo, read-out: Vdss
Summary of the method: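 Single chimpanzee given 0.5 mg/kg iv over 10 min (0.2 mL/kg) in 10% DMAC, 70% propylene glycol and deionized water. EDTA blood taken predose, at 6, 15 and 30 min, and at 2 to 96 h.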

pIC50 [1]: < 6.00
concentration at 0.5 h [2]: 473 nM
Activity [6]: 90%
pKi (Adenosine receptor A1): 5.58
AUC(0-inf) [15]: 11.7 µM·h
Vd [16]: 4.2 L/kg
Structure (SMILES): CC[C@@H](C)Nc1nc(C)nc2c(-c3ccc(OC)nc3C)c(C)nn12 [PEXACERFONT]
Activity (Rattus norvegicus [3]): 58.4 mg/dL
Activity (Rattus norvegicus [4]): 4.6 mg/dL
Activity (Rattus norvegicus [5]): 3 mL/100 g
Activity (Canis familiaris [7]): -3.1%
Activity (Canis familiaris [8]): -32.5%
Activity (Canis familiaris [9]): -14.6%
Activity (Canis familiaris [10]): 15.3%
Activity (Canis familiaris [11]): 9%
Activity (Canis familiaris [12]): 1.2%
Activity (Canis familiaris [13]): -2.9%
Activity (Rattus norvegicus [14]): 3695 cm
